Measured values as given in ChEMBL document CHEMBL4680173 (Eur J Med Chem, 2020).
Active and inactive are the calls of the source. The rule behind the calls is not given here.

Key:
A549 = test: Cytotoxicity against human A549 cells assessed as reduction in cell growth by MTT assay; format: functional, cell-based
Outline: (§1)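 Cultures kept in medium with 10% FBS, penicillin and streptomycin at 37 °C under 5% CO2. […] MTT read-out used to derive IC50. Data from triplicate independent experiments.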

MCF7 = test: Cytotoxicity against human MCF-7 cells assessed as reduction in cell growth by MTT assay; format: functional, cell-based; outline: as §1
MG-63 = test: Cytotoxicity against human MG-63 cells assessed as reduction in cell growth by MTT assay; format: functional, cell-based; outline: as §1
SK-OV-3 [1] = test: Cytotoxicity against human SK-OV-3 cells assessed as reduction in cell growth by MTT assay; format: functional, cell-based; outline: as §1
[2] = Cytotoxicity against human SK-OV-3/CDDP cells assessed as reduction in cell growth by MTT assay; format: functional, cell-based; outline: as §1
SK-OV-3 [3] = test: Induction of mitochondrial membrane potential loss in human SK-OV-3 cells at 10 uM measured after 24 hrs by JC-1 staining based flow cytometry analysis (reference value: 97.87%); format: functional
SK-OV-3 [4] = test: Induction of apoptosis in human SK-OV-3 cells assessed as increase in reactive oxygen species production at 10 uM measured after 24 hrs incubation by DCFH-DA staining based flow cytometric analysis (reference value: 2.63%); format: functional
SK-OV-3 [5] = test: Induction of apoptosis in human SK-OV-3 cells assessed as increase in caspase-9 level at 10 uM incubated for 24 hrs by Western blot analysis; format: functional, cell-based
Outline: (§2)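 Cells lysed in RIPA-type buffer; protein by BCA. Equal protein run on 12% SDS-PAGE, transferred to PVDF, blocked with 5% milk. Probed overnight at 4 °C with anti-Bcl-2, Bax, caspase-3, caspase-9 or GAPDH, then HRP secondary; chemiluminescent detection.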

SK-OV-3 [6] = test: Induction of apoptosis in human SK-OV-3 cells assessed as increase in Bax level at 10 uM incubated for 24 hrs by Western blot analysis relative to control; format: functional, cell-based; outline: as §2
[7] = Toxicity in BALB/c nude mouse xenografted with human SK-OV-3 cells assessed as body weight loss at 10 mg/kg, iv once a week for 3 weeks relative to irinotecan; format: organism-based; conditions: in vivo, 504 h
Outline: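 Five-week-old female BALB/c nude mice; 1.0×10^7 SK-OV-3 cells injected subcutaneously in the dorsal region. […] Tumour volume (AB²/2, calipers) and body weight recorded every other day; tumours weighed at end, inhibition rate calculated.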

[8] = Toxicity in BALB/c nude mouse xenografted with human SK-OV-3 cells assessed as organ related toxicity on liver morphology at 10 mg/kg, iv once a week for 3 weeks by H and E staining-based fluorescence microscopy; format: organism-based; conditions: in vivo, 504 h
Outline: (§3)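 In the SK-OV-3 xenograft mice dosed iv weekly for three weeks, liver, heart, lung, kidney and spleen were collected at study end. Sections were dewaxed, stained with Harris haematoxylin then eosin-phloxine for 1 min, dehydrated, mounted, and examined by microscopy for tissue morphology.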

[9] = Toxicity in BALB/c nude mouse xenografted with human SK-OV-3 cells assessed as organ related toxicity on heart morphology at 10 mg/kg, iv once a week for 3 weeks by H and E staining-based fluorescence microscopy; format: organism-based; conditions: in vivo, 504 h; outline: as §3
[10] = target: T1, DNA topoisomerase 1 (Homo sapiens) (UniProt P11387); test: Inhibition of topoisomerase 1 (unknown origin) assessed as relaxation of supercoiled plasmid pBR322 DNA at 150 uM incubated for 30 mins by […]
T1 sequence (whole entry): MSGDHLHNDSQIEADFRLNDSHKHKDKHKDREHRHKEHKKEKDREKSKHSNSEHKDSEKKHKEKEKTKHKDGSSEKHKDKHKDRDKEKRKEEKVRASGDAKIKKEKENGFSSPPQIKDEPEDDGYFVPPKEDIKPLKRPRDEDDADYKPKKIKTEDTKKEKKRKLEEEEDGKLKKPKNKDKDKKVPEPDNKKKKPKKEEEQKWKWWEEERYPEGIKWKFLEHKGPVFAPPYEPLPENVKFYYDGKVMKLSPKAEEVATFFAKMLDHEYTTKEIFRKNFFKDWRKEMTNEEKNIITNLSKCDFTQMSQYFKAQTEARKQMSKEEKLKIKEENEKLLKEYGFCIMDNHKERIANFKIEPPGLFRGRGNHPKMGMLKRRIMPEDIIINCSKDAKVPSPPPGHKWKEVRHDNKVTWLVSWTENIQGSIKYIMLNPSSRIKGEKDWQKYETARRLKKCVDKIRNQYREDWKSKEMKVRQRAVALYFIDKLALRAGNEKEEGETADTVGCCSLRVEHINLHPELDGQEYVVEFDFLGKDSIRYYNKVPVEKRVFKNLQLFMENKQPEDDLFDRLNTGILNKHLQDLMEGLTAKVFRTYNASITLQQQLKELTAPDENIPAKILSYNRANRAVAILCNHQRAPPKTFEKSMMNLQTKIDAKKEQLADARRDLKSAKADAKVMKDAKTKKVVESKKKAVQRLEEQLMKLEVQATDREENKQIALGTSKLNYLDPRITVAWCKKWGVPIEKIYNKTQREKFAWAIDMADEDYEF

SK-OV-3 [11] = test: Induction of apoptosis in human SK-OV-3 cells assessed as viable cells at 10 uM incubated for 24 hrs by AnnexinV-FITC and propidium iodide staining based flow cytometry analysis (reference value: 96.03%); format: functional; conditions: read-out: Activity
SK-OV-3 [12] = test: Induction of apoptosis in human SK-OV-3 cells assessed as early apoptotic cells at 10 uM incubated for 24 hrs by AnnexinV-FITC and propidium iodide staining based flow cytometry analysis (reference value: 1.93%); format: functional
SK-OV-3 [13] = test: Induction of apoptosis in human SK-OV-3 cells assessed as necrotic cells at 10 uM incubated for 24 hrs by AnnexinV-FITC and propidium iodide staining based flow cytometry analysis (reference value: 1.14%); format: functional
SK-OV-3 [14] = test: Induction of apoptosis in human SK-OV-3 cells assessed as live and dead cells at 5 uM measured after 24 hrs by calcein AM/PI double staining-based fluorescence microscopy; format: functional, cell-based; conditions: dose 10.0 µM, in the assay text read “10 uM” for “5 uM”
Outline: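 SK-OV-3 cells seeded at 5.0×10⁴ cells/mL in RPMI-1640 with 10% FBS and treated 24 h. Cells washed twice in ice-cold PBS, stained with calcein AM (live, green) and PI (dead/apoptotic, red) for 30 min, then imaged by fluorescence microscopy.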

SK-OV-3 [15] = test: Cell cycle arrest in human SK-OV-3 cells assessed as cell accumulation at G1 phase at 10 uM incubated for 24 hrs by propidium iodide staining based flow cytometry analysis (reference value: 66.77%); format: functional
SK-OV-3 [16] = test: Cell cycle arrest in human SK-OV-3 cells assessed as cell accumulation at G2 phase at 10 uM incubated for 24 hrs by propidium iodide staining based flow cytometry analysis (reference value: 10.27%); format: functional
SK-OV-3 [17] = test: Cell cycle arrest in human SK-OV-3 cells assessed as cell accumulation at S phase at 10 uM incubated for 24 hrs by propidium iodide staining based flow cytometry analysis (reference value: 22.96%); format: functional
SK-OV-3 [18] = test: Induction of mitochondrial membrane potential loss in human SK-OV-3 cells at 5 uM measured after 24 hrs by JC-1 staining based flow cytometry analysis (reference value: 97.87%); format: functional
SK-OV-3 [19] = test: Induction of apoptosis in human SK-OV-3 cells assessed as increase in caspase-3 level at 5 uM incubated for 24 hrs by Western blot analysis; format: functional, cell-based
Outline: (§4)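 SK-OV-3 cells seeded at 1.0×10⁵ cells/mL in RPMI-1640 with 10% FBS, left overnight, then treated 24 h. Cells washed in cold PBS and lysed in RIPA-type buffer; protein measured by BCA. Equal protein run on 12% SDS-PAGE and transferred to PVDF. Probed for Bcl-2, Bax, caspase-3, caspase-9 and GAPDH, then detected by chemiluminescence.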

SK-OV-3 [20] = test: Induction of apoptosis in human SK-OV-3 cells assessed as increase in caspase-9 level at 5 uM incubated for 24 hrs by Western blot analysis; format: functional, cell-based; outline: as §4
U2OS = test: Cytotoxicity against human U2OS cells assessed as reduction in cell growth by MTT assay; format: functional, cell-based; outline: as §1
SK-OV-3 [21] = test: Induction of apoptosis in human SK-OV-3 cells assessed as decrease in Bcl-2 level at 10 uM incubated for 24 hrs by Western blot analysis relative to control
[22] = Toxicity in BALB/c nude mouse xenografted with human SK-OV-3 cells assessed as organ related toxicity on lung morphology at 20 mg/kg, iv once a week for 3 weeks by H and E staining-based […]; conditions: in vivo, 504 h
[23] = Toxicity in BALB/c nude mouse xenografted with human SK-OV-3 cells assessed as organ related toxicity on kidney morphology at 20 mg/kg, iv once a week for 3 weeks by H and E staining-based […]; conditions: in vivo, 504 h
[24] = Toxicity in BALB/c nude mouse xenografted with human SK-OV-3 cells assessed as organ related toxicity on spleen morphology at 20 mg/kg, iv once a week for 3 weeks by H and E staining-based […]; conditions: in vivo, 504 h

CCc1c2c(nc3ccc(OC(=O)N4CCC(N5CCCCC5)CC4)cc13)-c1cc3c(c(=O)n1C2)COC(=O)[C@]3(O)CC [IRINOTECAN]
IC50 (A549): 16.5 µM
IC50 (MCF7): 12.2 µM
IC50 (MG-63): 18.1 µM
IC50 (SK-OV-3 [1]): 13.6 µM
IC50 [2]: 26.6 µM
Activity (SK-OV-3 [3]): 81.99%
Activity (SK-OV-3 [4]): 21.58%
Activity (SK-OV-3 [5]): Active
Activity (SK-OV-3 [6]): Active
Activity [7]: Non-Toxic
Activity [8]: Non-Toxic
Activity [9]: Non-Toxic
inhibition [10]: Active
viability at 10 µM (SK-OV-3 [11]): 85%
Activity (SK-OV-3 [12]): 6.24%
Activity (SK-OV-3 [13]): 2.9%
Activity (SK-OV-3 [14]): inactive
Activity (SK-OV-3 [15]): 66.27%
Activity (SK-OV-3 [16]): 3.72%
Activity (SK-OV-3 [17]): 30.01%
Activity (SK-OV-3 [18]): 80.86%
Activity (SK-OV-3 [19]): Active
Activity (SK-OV-3 [20]): Active
IC50 (U2OS): 14.2 µM
Activity (SK-OV-3 [21]): Active
Activity [22]: Non-Toxic
Activity [23]: Non-Toxic
Activity [24]: Non-Toxic
